# Experimental data of several laboratories.
# Compare with care: the assays were run in different laboratories.
# Matrix: Caco-2
Compound,setting,efflux ratio
CO/N=C(\C(=O)N[C@@H]1C(=O)N2C(C(=O)O)=C(CSC(=O)c3ccco3)CS[C@H]12)c1csc(N)n1,"200 µg/mL, 2 h, pH 7.4",1.96
O=c1c(O[C@@H]2O[C@H](CO)[C@H](O)[C@H](O)[C@H]2O)c(-c2ccc(O)c(O)c2)oc2cc(O)cc(O)c12,50 µg/mL,1.26
CC(C)(N)COCC(=O)N1CCC[C@H](C(=O)NCc2nc(-c3ccc(C(F)(F)F)cc3)cs2)C1,,240
CCCCCCOC(=O)NC(=N)c1ccc(NCc2nc3cc(C(=O)N(CCC(=O)OCC)c4ccccn4)ccc3n2C)cc1,"5 µM, 2 h",510
Cc1ncc(Cl)cc1NCc1ccc(C(=O)N[C@@H](CC2CCCC2)C(=O)NC2CC2)s1,"5 µM, 2 h, pH 7.4",41
CCOCC(=O)N1CCC[C@H](C(=O)NCc2nc(-c3ccc(C#N)nc3)cs2)C1,,4.3
O=c1cc(-c2ccc(O)cc2)oc2c([C@@H]3O[C@H](CO)[C@@H](O)[C@H](O)[C@H]3O)c(O)cc(O)c12,50 µg/mL,1.11
O=C1CCC(N2Cc3cc(C4CCN(Cc5ccccc5)CC4)ccc3C2=O)C(=O)N1 (stereo not shown),"10 µM, 2 h",1.9
N[C@@H](COCC(=O)N1CCC[C@H](C(=O)NCc2nc(-c3ccc(C(F)(F)F)cc3)cs2)C1)c1ccccc1,,11
N#Cc1ccc(C[C@H](Nc2c(Nc3ccc(Br)cc3)c(=O)c2=O)C(=O)N2CCc3ccccc32)cc1,"100 µM, 2 h",> 20
O=C(Nc1ccc(OC(F)(F)F)cc1)N[C@H]1CC[C@H](Oc2ccc(C(=O)O)cc2)CC1,,0.98
NCCOCC(=O)N1CCC[C@H](C(=O)NCc2nc(-c3ccc(C(F)(F)F)cc3)cs2)C1,,120
N#Cc1ccc(C[C@H](Nc2ncc(-c3ccc(F)cc3)o2)C(=O)N2CCc3ccccc32)cc1,"100 µM, 2 h",19
